# Source: ChEMBL document CHEMBL1134692, “QSAR study on the contribution of log P and E(s) to the in vitro antiprotozoal activity of glutathione derivatives” (J Med Chem, 2001)
# Key:
# [1] = Evaluated for its inhibitory activity against KB cells; assay type: functional; settings: Homo sapiens, read-out: ED50 (the source's name)
# In short: (§1)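 KB cells (human oral pharyngeal carcinoma) grown in RPMI with 10% calf foetal serum at 37 °C, 5% CO2 in humidified air. Exposed to compound for 3 days under the same conditions, then viability read by Alamar Blue assay; ED50 reported.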
# [2] = Relative toxicity was evaluated as ED50 for KB cell line to that of ED50 for T.B. brucei; assay type: organism-based; settings: trypanosoma brucei brucei, KB cells versus Trypanosoma brucei brucei; read-out: Relative toxicity
# In short: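 Ratio of ED50 against KB cells to ED50 against T. b. brucei bloodstream forms, each from the 3-day Alamar Blue assays.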
# [3] = system: Trypanosoma brucei brucei; experiment: Inhibitory activity against Trypanosoma brucei; assay type: functional; settings: read-out: ED50 (the source's name)
# In short: (§2)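 T. b. brucei S427 bloodstream trypomastigotes kept in HMI-18 with 20% heat-inactivated FCS at 37 °C, 5% CO2. Parasites at 2 × 10^5/mL were mixed 1:1 with compound, run in triplicate as a 3-fold dilution series from 30 μM top. Incubated 3 days at 37 °C; Alamar Blue read-out on day 3 gave ED50. Pentamidine positive control.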
# [4] = system: Trypanosoma cruzi; experiment: Evaluated for its inhibitory activity against Trypanosoma cruzi; NA= not active at 30 umol; assay type: functional, organism-based
# In short: (§3)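 Starch-elicited female CD1 mouse peritoneal macrophages (4 × 10^4/well, RPMI-1640, 10% HIFCS) were infected after 24 h at 5:1 with T. cruzi Y trypomastigotes derived from MDCK cultures. Drug was applied as a 3-fold dilution series in quadruplicate for 3 days. Activity was the percentage of macrophages cleared of amastigotes. Nifurtimox control.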
# [5] = system: Leishmania donovani; experiment: Inhibitory activity against Leishmania donovani; assay type: functional; settings: read-out: ED50 (the source's name)
# In short: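 Starch-elicited peritoneal macrophages from female CD1 mice were plated at 4 × 10^4/well in RPMI-1640 with 10% HIFCS. After 24 h they were infected at 10:1 with L. donovani amastigotes (MHOM/ET/67/L82, hamster-passaged). Drug was given as a 3-fold dilution series in quadruplicate for 5 days. Activity was scored as the percentage of macrophages cleared of amastigotes. Sodium stibogluconate control.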
# [6] = Partition coefficient (logP); assay type: physicochemical; settings: octanol/water
# [7] = system: Leishmania donovani; experiment: (§4) Percent decrease in viable parasitesrelative to the control at 30 uM; assay type: functional
# In short: (§5)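 Single concentration of 30 μM in the intracellular amastigote macrophage assays. Inhibition is expressed as the percent decrease in viable parasites relative to untreated control.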
# [8] = system: Trypanosoma cruzi; experiment: as §4; assay type: functional; in short: as §5
# [9] = system: Trypanosoma cruzi; experiment: Evaluated for its inhibitory activity against Trypanosoma cruzi; assay type: functional; settings: read-out: ED50 (the source's name); in short: as §3
# [10] = system: Trypanosoma cruzi; experiment: (§6) Percent decrease in viable parasitesrelative to the control; assay type: functional; in short: as §5
# [11] = system: Trypanosoma brucei brucei; experiment: Compound was evaluated for its inhibitory activity against Trypanosoma brucei; NA= not active at 30 umol; assay type: functional, organism-based; in short: as §2
# [12] = system: Leishmania donovani; experiment: as §6; assay type: functional; in short: as §5
# [13] = species on record: Homo sapiens; experiment: Compound was evaluated for its inhibitory activity against KBcells; assay type: functional; in short: as §1
Structure (SMILES),EC50 [1] [µM],EC50 [3] [µM],EC50 [5] [µM],logP [6],EC50 [9] [µM],selectivity ratio [2],Activity against T. cruzi [4],inhibition at 30 µM [7] [%],inhibition at 30 µM [8] [%],Inhibition [10] [%],NA [11],Inhibition [12] [%],ED50 [13] [µM]
CC(C)CC(C)OC(=O)CNC(=O)C(CSc1ccc([N+](=O)[O-])cc1[N+](=O)[O-])NC(=O)CCC(NC(=O)OCc1ccccc1)C(=O)OC(C)CC(C)C (configuration not stated),43.2,0.25,> 30,6.73,> 30,173,–,8,31,–,–,–,–
O=C(CCC(NC(=O)OCc1ccccc1)C(=O)OCCCCl)NC(CSc1ccc([N+](=O)[O-])cc1[N+](=O)[O-])C(=O)NCC(=O)OCCCCl (configuration not stated),0.39,1.05,> 30,4.58,> 30,0.8,–,–,–,35,–,–,–
CCCCCCCCOC(=O)CNC(=O)C(CSc1ccc([N+](=O)[O-])cc1[N+](=O)[O-])NC(=O)CCC(NC(=O)OCc1ccccc1)C(=O)OCCCCCCCC (configuration not stated),95.3,–,> 30,8.99,–,–,not active at 30 umol,–,–,–,not active at 30 umol,11,–
CCC(CC)OC(=O)CNC(=O)C(CSc1ccc([N+](=O)[O-])cc1[N+](=O)[O-])NC(=O)CCC(NC(=O)OCc1ccccc1)C(=O)OC(CC)CC (configuration not stated),213,3.74,> 30,5.89,–,57,–,17,–,–,–,–,–
CCCC(CC)OC(=O)CNC(=O)C(CSc1ccc([N+](=O)[O-])cc1[N+](=O)[O-])NC(=O)CCC(NC(=O)OCc1ccccc1)C(=O)OC(CC)CCC (configuration not stated),–,–,–,6.87,–,–,–,–,–,–,–,–,–
CCC(C)OC(=O)CNC(=O)C(CSc1ccc([N+](=O)[O-])cc1[N+](=O)[O-])NC(=O)CCC(NC(=O)OCc1ccccc1)C(=O)OC(C)CC (configuration not stated),> 300,2,> 30,4.91,–,150,–,36,–,–,–,–,–
CCCCOC(=O)C(CCC(=O)NC(CSc1ccc([N+](=O)[O-])cc1[N+](=O)[O-])C(=O)NCC(=O)O)NC(=O)OCc1ccccc1 (configuration not stated),–,10.3,> 30,2.8,> 30,–,–,–,–,–,–,12,–
CCCC(C)OC(=O)CNC(=O)C(CSc1ccc([N+](=O)[O-])cc1[N+](=O)[O-])NC(=O)CCC(NC(=O)OCc1ccccc1)C(=O)OC(C)CCC (configuration not stated),393,3.34,> 30,5.89,> 30,118,–,25,17,–,–,–,–
CCCCCCOC(=O)CNC(=O)C(CSc1ccc([N+](=O)[O-])cc1[N+](=O)[O-])NC(=O)CCC(NC(=O)OCc1ccccc1)C(=O)OCCCCCC (configuration not stated),109,5.8,> 30,7.02,> 30,18.8,–,–,–,36,–,–,–
CCCCCOC(=O)CNC(=O)C(CSc1ccc([N+](=O)[O-])cc1[N+](=O)[O-])NC(=O)CCC(NC(=O)OCc1ccccc1)C(=O)OCCCCC (configuration not stated),–,0.38,> 30,6.04,6.7,789,–,–,–,–,–,–,> 300
CCCCC(C)OC(=O)CNC(=O)C(CSc1ccc([N+](=O)[O-])cc1[N+](=O)[O-])NC(=O)CCC(NC(=O)OCc1ccccc1)C(=O)OC(C)CCCC (configuration not stated),178,5.2,> 30,6.87,> 30,46,–,6,21,–,–,–,–
O=C(CCC(NC(=O)OCc1ccccc1)C(=O)OCCCCCl)NC(CSc1ccc([N+](=O)[O-])cc1[N+](=O)[O-])C(=O)NCC(=O)OCCCCCl (configuration not stated),0.38,3.05,> 30,5.56,28,0.12,–,–,–,–,–,–,–
CC(C)CCC(C)OC(=O)CNC(=O)C(CSc1ccc([N+](=O)[O-])cc1[N+](=O)[O-])NC(=O)CCC(NC(=O)OCc1ccccc1)C(=O)OC(C)CCC(C)C (configuration not stated),> 300,34.8,> 30,7.71,–,> 9,–,70,–,–,–,–,–
COCCOC(=O)CNC(=O)C(CSc1ccc([N+](=O)[O-])cc1[N+](=O)[O-])NC(=O)CCC(NC(=O)OCc1ccccc1)C(=O)OCCOC (configuration not stated),0.7,10,20,1.56,–,0.07,–,–,–,–,–,–,–
CC(C)C(C)OC(=O)CNC(=O)C(CSc1ccc([N+](=O)[O-])cc1[N+](=O)[O-])NC(=O)CCC(NC(=O)OCc1ccccc1)C(=O)OC(C)C(C)C (configuration not stated),245,6,13.4,5.75,< 30,24,–,–,64,–,–,–,–

# Second part, led by results:
EC50 [1] [µM],EC50 [3] [µM],EC50 [5] [µM],logP [6],EC50 [9] [µM],Structure (SMILES),selectivity ratio [2],Activity against T. cruzi [4],inhibition at 30 µM [7] [%],inhibition at 30 µM [8] [%],Inhibition [10] [%],NA [11],Inhibition [12] [%],ED50 [13] [µM]
269,20,7.8,3.93,–,CC(C)OC(=O)CNC(=O)C(CSc1ccc([N+](=O)[O-])cc1[N+](=O)[O-])NC(=O)CCC(NC(=O)OCc1ccccc1)C(=O)OC(C)C (configuration not stated),13.5,not active at 30 umol,–,–,–,–,–,–
–,–,> 30,1.82,–,CCOC(=O)CNC(=O)C(CSc1ccc([N+](=O)[O-])cc1[N+](=O)[O-])NC(=O)CCC(NC(=O)OCc1ccccc1)C(=O)O (configuration not stated),–,–,–,–,–,–,–,–
–,–,–,2.23,–,CC(C)OC(=O)CNC(=O)C(CSc1ccc([N+](=O)[O-])cc1[N+](=O)[O-])NC(=O)CCC(NC(=O)OCc1ccccc1)C(=O)O (configuration not stated),–,not active at 30 umol,–,–,–,not active at 30 umol,–,–
–,–,> 30,2.31,–,CCCOC(=O)CNC(=O)C(CSc1ccc([N+](=O)[O-])cc1[N+](=O)[O-])NC(=O)CCC(NC(=O)OCc1ccccc1)C(=O)O (configuration not stated),–,not active at 30 umol,–,–,–,not active at 30 umol,–,–
–,–,> 30,1.32,–,COC(=O)CNC(=O)C(CSc1ccc([N+](=O)[O-])cc1[N+](=O)[O-])NC(=O)CCC(NC(=O)OCc1ccccc1)C(=O)O (configuration not stated),–,–,–,–,–,–,–,–
–,20,20,2.72,–,CCC(C)OC(=O)CNC(=O)C(CSc1ccc([N+](=O)[O-])cc1[N+](=O)[O-])NC(=O)CCC(NC(=O)OCc1ccccc1)C(=O)O (configuration not stated),–,not active at 30 umol,–,–,–,–,–,–
15.2,21.8,> 30,2.97,> 30,O=C(CCC(NC(=O)OCc1ccccc1)C(=O)OCCF)NC(CSc1ccc([N+](=O)[O-])cc1[N+](=O)[O-])C(=O)NCC(=O)OCCF (configuration not stated),0.99,–,–,–,8,–,26,–
50.5,0.18,29.6,5.67,> 30,O=C(CCC(NC(=O)OCc1ccccc1)C(=O)OC1CCCC1)NC(CSc1ccc([N+](=O)[O-])cc1[N+](=O)[O-])C(=O)NCC(=O)OC1CCCC1 (configuration not stated),280,–,–,30,–,–,–,–
49.5,0.49,9.92,3.6,–,O=C(CCC(NC(=O)OCc1ccccc1)C(=O)OCCCl)NC(CSc1ccc([N+](=O)[O-])cc1[N+](=O)[O-])C(=O)NCC(=O)OCCCl (configuration not stated),101,–,–,–,–,–,–,–
51,0.21,–,6.65,–,O=C(CCC(NC(=O)OCc1ccccc1)C(=O)OC1CCCCC1)NC(CSc1ccc([N+](=O)[O-])cc1[N+](=O)[O-])C(=O)NCC(=O)OC1CCCCC1 (configuration not stated),243,–,–,–,–,–,–,–
